Data published in ChEMBL document CHEMBL1124748, “Preparation of triazolo[1,5-c]pyrimidines as potential antiasthma agents” (J Med Chem, 1990).
pIC50: −log10 of the molar value.

Key:
[1] = Antiasthmatic activity against the immunoglobulin E (IgE) antigen using the human basophil asthma model.; format: functional
Summary of the method: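 Leukocytes washed and resuspended in pH 7.4 buffer (25 mM PIPES, 110 mM NaCl, 5 mM KCl, 0.6 mM CaCl2, 1.0 mM MgCl2, 0.03% HSA). Cells preincubated with drug 10 min at 37 °C, then incubated 1 h at 37 °C with shaking. Histamine in HClO4-treated supernatants measured fluorometrically against lysed-cell totals. Triplicates, controls sextuplicate. IC50 from linear regression of percent release.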

[2] = tested on: Mus musculus; experiment: Effective dose (ip) evaluated by Passive cutaneous anaphylaxis test (PCA) by injecting IgE serum intradermally in mice
[3] = Antiasthmatic activity against the immunoglobulin E (IgE) antigen using the human basophil asthma model; I = Inactive at 48 uM; format: functional

SMILES	pIC50 [1]	IC50 [3]	ED50 [2]
Cc1cnc(-c2ccccc2)n2nc(N)nc12		Not Active	
Nc1nc2ccnc(-c3cccs3)n2n1		Not Active	
Nc1nc2cc(C(F)(F)F)nc(-c3cccc(C(F)(F)F)c3)n2n1		Not Active	
Nc1nc2ccnc(-c3ccc(C(F)(F)F)cc3)n2n1		Not Active	
Nc1nc2ccnc(-c3ccccc3F)n2n1		Not Active	218 mg/kg
Cc1cnc(-c2cccc(C(F)(F)F)c2)n2nc(N)nc12	5.25		
CCCc1cc2nc(N)nn2c(-c2cccc(C(F)(F)F)c2)n1		Not Active	
FC(F)(F)c1cccc(-c2nccc3nc(NCC4CO4)nn23)c1 (stereo unspecified)		Not Active	
Nc1nc2ccnc(-c3ccccn3)n2n1		Not Active	
Cc1cc2nc(N)nn2c(-c2ccc(C(F)(F)F)cc2)n1		Not Active	
Cc1cccnc1-c1nccc2nc(N)nn12		Not Active	
CN(C)/C=N/c1nc2ccnc(-c3cccc(C(F)(F)F)c3)n2n1		Not Active	
Cc1cnc(-c2cccc([N+](=O)[O-])c2)n2nc(Cl)nc12		Not Active	
Nc1nc2ccnc(-c3cccc(C(F)(F)F)c3)n2n1	5.66		166 mg/kg
Nc1nc2ccnc(-c3cc[n+]([O-])cc3)n2n1	5.25		
Cc1cnccc1-c1nccc2nc(N)nn12	5.60		

SMILES	pIC50 [1]	IC50 [3]	ED50 [2]
Nc1nc2ccnc(-c3cc(C(F)(F)F)cc(C(F)(F)F)c3)n2n1	6.15		
Cc1cnc(-c2ccc(C(F)(F)F)cc2)n2nc(N)nc12		Not Active	
CNc1nc2ccnc(-c3cccc(C(F)(F)F)c3)n2n1	4.99		
CCCc1c(C)nc(-c2cccc(C(F)(F)F)c2)n2nc(N)nc12		Not Active	
Cc1cnc(-c2cccc([N+](=O)[O-])c2)n2nc(N)nc12	5.06		
Nc1nc2ccnc(-c3cccnc3)n2n1	4.85		
C[n+]1cccc(-c2nccc3nc(N)nn23)c1.[I-]		Not Active	
Nc1nc2ccnc(-c3ccncc3)n2n1	4.74		14 mg/kg
CNc1cccc(-c2ncc(C)c3nc(NC)nn23)c1		Not Active	
Nc1nc2ccnc(-c3ccc[n+]([O-])c3)n2n1		Not Active	
Cc1cc2nc(N)nn2c(-c2cccc(C(F)(F)F)c2)n1		Not Active	
Cn1c(=O)c2nc[nH]c2n(C)c1=O.O [THEOPHYLLINE]	3.51		140 mg/kg
Cc1cnc(-c2cccc([N+](=O)[O-])c2)n2nc(N3CCOCC3)nc12		Not Active	
CN(C)c1nc2ccnc(-c3cccc(C(F)(F)F)c3)n2n1		Not Active	
Nc1nc2ccnc(-c3cc(Cl)cc(Cl)c3)n2n1		Not Active	

Further lines, with some results ahead:

pIC50 [1]	IC50 [3]	SMILES	ED50 [2]
5.43		Nc1nc2ccnc(-c3cccc(Br)c3)n2n1	142 mg/kg
5.03		OC(CCl)CNc1nc2ccnc(-c3cccc(C(F)(F)F)c3)n2n1 (stereo unspecified)	
5.26		Cc1cccc(-c2nccc3nc(N)nn23)c1	
5.46		CN(C)C(=O)c1cccc(-c2nccc3nc(N)nn23)c1	
	Not Active	Nc1nc2ccnc(-c3cccc(F)c3)n2n1	
5.47		Nc1nc2ccnc(-c3cccc(OC(F)F)c3)n2n1	138 mg/kg
	Not Active	Nc1nc2ccnc(-c3ccccc3)n2n1	
	Not Active	Cc1cnc(-c2cccc(N)c2)n2nc(N)nc12	
5.80		CC(=O)Nc1nc2ccnc(-c3cccc(NS(=O)(=O)c4ccc(C)cc4)c3)n2n1	
5.37		Nc1nc2ccnc(-c3cccc(Cl)c3)n2n1	
	Not Active	FC(F)(F)c1cccc(-c2nccc3ncnn23)c1	
4.29		CC(=O)Nc1nc2c(C)cnc(-c3cccc(NS(=O)(=O)c4ccc(C)cc4)c3)n2n1	
4.50		Nc1nc2ccnc(-c3ccc(F)cc3)n2n1	178 mg/kg
	Not Active	CC(=O)N(C)c1nc2ccnc(-c3cccc(C(F)(F)F)c3)n2n1	
	Not Active	Cc1ccc(S(=O)(=O)Nc2cccc(-c3ncc(C)c4nc(N)nn34)c2)cc1	
4.94		CCOC(=O)c1cccc(-c2nccc3nc(N)nn23)c1	

pIC50 [1]	IC50 [3]	SMILES	ED50 [2]
6.00		Nc1nc2ccnc(-c3cccc(C(Cl)Cl)c3)n2n1	
	Not Active	CCOC(=O)CN(C(C)=O)c1nc2ccnc(-c3cccc(C(F)(F)F)c3)n2n1	
	Not Active	Nc1nc2ccnc(Cc3cccc(C(F)(F)F)c3)n2n1	178 mg/kg
	Not Active	CC(=O)Nc1nc2c(C)cnc(-c3cccc(N)c3)n2n1	
4.78		CCOC(=O)c1ccc(-c2nccc3nc(N)nn23)cc1	
3.00		O=C(O)c1cc(=O)c2c(OCC(O)COc3cccc4oc(C(=O)O)cc(=O)c34)cccc2o1 [CROMOLYN SODIUM]	
5.42		Nc1nc2ccnc(-c3cccc([N+](=O)[O-])c3)n2n1	
	Not Active	CCOC(=O)CNc1nc2ccnc(-c3cccc(C(F)(F)F)c3)n2n1	
6.15		Nc1nc2ccnc(-c3cccc(C=O)c3)n2n1	
	Not Active	CC(=O)Nc1nc2ccnc(-c3cccc([N+](=O)[O-])c3)n2n1	
4.96		CC(=O)Nc1nc2c(C)cnc(-c3cccc([N+](=O)[O-])c3)n2n1	
	Not Active	Nc1nc2ccnc(-c3cccc(CO)c3)n2n1	
	Not Active	Nc1nc2ccnc(-c3cccc(C(=O)O)c3)n2n1	
4.90		C#Cc1cccc(-c2nccc3nc(N)nn23)c1	
4.70		CC(=O)Nc1nc2ccnc(-c3cccc(C(F)(F)F)c3)n2n1	
5.82		Cc1ccc(S(=O)(=O)Nc2cccc(-c3nccc4nc(N)nn34)c2)cc1	
